# Source: PubChem (several laboratories)
# Efflux pump mplx = blocks antifungal efflux pumps in multiplex yeast assay | S. cerevisiae Candida pump triplex, Nile Red efflux | inhibition, % at 10 µM | hit rate 0.44% among 330,000 | AID 485275;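 active means plate passing quality check with inhibition over a set limit, or well fluorescence over plate mean plus 4 SD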;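 further: Nile Red retained in pooled yeast measured as flow cytometry median fluorescence; 0% = buffer negative control and 100% = Enniatin B positive control; higher means more Nile Red kept so more efflux inhibition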
# H9c2 TAG inh = triacylglycerol accumulation inhibition | hit rate 0.66% among 230,000 | H9c2 cells, Nile Red lipid (TAG) fluorescence; cells loaded with 200 µM oleic acid | AID 651582 | inhibition, % at 12.5 µM;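 active means pattern-corrected inhibition of lipid staining of at least 50% with the nuclear-stain viability signal not falling by more than 50%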;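 further: 0% = DMSO wells and 100% = triacsin C control wells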
# SMARCA2 activ = increases SMARCA2 function in MMTV reporter cells | MG213 cells, MMTV-luciferase reporter, dexamethasone, overnight | activation, % at 9.1 µM | hit rate 1% among 370,000; in the data active means activation above about 7.8%;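 further: 0% = vehicle wells and 100% = reference activator wells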
# TbMetRS inhib = Trypanosoma brucei MetRS inhibition; purified T. brucei MetRS, ATP depletion, Kinase-Glo luminescence; inhibition, % at 11.9 µM; hit rate 0.4% among 360,000; AID 624268;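 active means inhibition above a per-plate cutoff of the control wells' mean inhibition plus 3 SD, cut at about 5.5% in these data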;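 further: 0% = DMSO wells median and 100% = median of wells with control inhibitor compound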
#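 Test system: purified T. brucei MetRS enzyme. Also added: ATP, methionine and E. coli bulk tRNA substrates. Compound: 11.9 µM single point. Schedule: 15 min enzyme-compound preincubation, 2 h reaction, 10 min detection, 25 °C. Signal: luciferase luminescence of residual ATP, Kinase-Glo. Evaluation: percent inhibition versus plate control medians. Controls: DMSO wells, low control.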
# AHR act = activates the human aryl hydrocarbon receptor; P35869; AHR-responsive luciferase reporter cells, luminescence; activation, % at 5 µM; hit rate 2.5% among 320,000; AID 2796; in the data active means activation above about 47%;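 further: 0% = vehicle wells and 100% = reference agonist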
# Target sequence (P35869 whole entry, looked up): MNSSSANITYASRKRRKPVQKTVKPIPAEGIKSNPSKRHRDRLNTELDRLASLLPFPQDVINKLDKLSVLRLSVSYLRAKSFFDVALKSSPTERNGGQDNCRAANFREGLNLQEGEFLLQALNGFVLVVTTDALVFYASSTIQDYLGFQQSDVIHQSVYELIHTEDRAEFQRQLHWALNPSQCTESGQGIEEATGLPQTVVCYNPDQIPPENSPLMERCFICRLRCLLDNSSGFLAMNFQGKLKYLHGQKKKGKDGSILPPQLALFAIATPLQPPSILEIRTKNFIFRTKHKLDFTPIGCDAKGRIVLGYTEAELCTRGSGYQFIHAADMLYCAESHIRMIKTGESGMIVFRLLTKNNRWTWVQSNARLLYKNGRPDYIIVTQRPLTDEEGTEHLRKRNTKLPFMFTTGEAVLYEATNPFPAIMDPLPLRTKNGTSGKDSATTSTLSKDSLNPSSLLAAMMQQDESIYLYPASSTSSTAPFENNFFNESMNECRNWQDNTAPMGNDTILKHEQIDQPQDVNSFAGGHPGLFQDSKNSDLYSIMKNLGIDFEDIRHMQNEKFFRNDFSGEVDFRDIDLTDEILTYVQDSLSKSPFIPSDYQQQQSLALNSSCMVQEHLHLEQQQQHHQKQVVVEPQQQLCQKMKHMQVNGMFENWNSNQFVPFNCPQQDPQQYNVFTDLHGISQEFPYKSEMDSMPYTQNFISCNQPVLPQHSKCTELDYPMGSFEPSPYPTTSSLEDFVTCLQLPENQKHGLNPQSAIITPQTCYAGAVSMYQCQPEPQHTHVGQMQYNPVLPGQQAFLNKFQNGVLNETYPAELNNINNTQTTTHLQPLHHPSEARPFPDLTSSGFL
# Yeast cmpd fluor = flagged as fluorescent in efflux inhibitor counter-screen; hit rate 4% among 1,700; shares compounds with Efflux pump mplx; S. cerevisiae AD/pABC3, compound fluorescence, flow cytometry; fluorescence ratio to DMSO, % at 10 µM;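 active means fluorescence ratio to DMSO above its plate's cutoff, the plate mean ratio plus 5 SD, cut at about 210% in these data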;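 further: unstained yeast with no Nile Red so the signal is compound autofluorescence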
# CaMdr1 efflux inh = Candida Mdr1 efflux pump inhibition | shares compounds with Efflux pump mplx | S. cerevisiae AD/CaMDR1, Nile Red efflux, flow cytometry | inhibition, % at 10 µM | hit rate 1% among 1,700 | AID 588518; in the data active means inhibition above about 26%;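 further: 0% = DMSO vehicle and 100% = reference inhibitor; higher means more Nile Red retained so more efflux inhibition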
# Cdr2 pump inh = Candida Cdr2 efflux pump inhibition; shares compounds with Efflux pump mplx; S. cerevisiae AD/CaCDR2, Nile Red retention, flow cytometry; Nile Red retention ratio vs DMSO, % at 10 µM; hit rate 4% among 1,700; in the data active means Nile Red retention ratio vs DMSO above about 190%;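 further: higher ratio means more blocking of Cdr2 efflux of the dye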
# CaCdr1 efflux inh = inhibitors of Candida albicans Cdr1 efflux pump; shares compounds with Efflux pump mplx; S. cerevisiae AD/CaCDR1, Nile Red efflux, flow cytometry; inhibition, % at 10 µM; hit rate 1% among 1,700; AID 588522;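 active means inhibition above the screen-wide mean plus twice its standard deviation, cut at about 32% in these data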
# TbMetRS confirm = Trypanosoma brucei MetRS inhibition confirmed | shares compounds with TbMetRS inhib | T. brucei MetRS enzyme, luminescence (ATP depletion) | inhibition, % at 11.9 µM | hit rate 93% among 1,400; in the data active means inhibition above about 7%
# Jurkat tox = kills Jurkat cells in T. brucei MetRS counterscreen. shares compounds with TbMetRS inhib. Jurkat cells viability, ATP luminescence. inhibition, % at 8.3 µM. hit rate 12% among 1,400. AID 624413; in the data active means inhibition above about 15%;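 further: 0% = vehicle and 100% = reference inhibitor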
# Tb MetRS inh FP = orthogonal test for Trypanosoma brucei MetRS inhibitors. purified T. brucei MetRS, fluorescence polarization. shares compounds with TbMetRS inhib. inhibition, % at 11.9 µM. hit rate 44% among 1,400. AID 651607; in the data active means inhibition above about 17%;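 further: 0% = vehicle wells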
# The depositor's hits bear a star; · = no result shown; + = active, no number. A selection: hits, their analogues and other compounds. The true share with any hit is near 4.1%.
SMILES,Efflux pump mplx,H9c2 TAG inh,SMARCA2 activ,TbMetRS inhib,AHR act,TbMetRS confirm,Jurkat tox,Tb MetRS inh FP,others
CCCC1(CCC)C(=O)NC(=NCc2ccccc2)NC1=O,0,-52,1,0,-1,·,·,·,
c1ccc(C2(N3CCCCC3)CCCCC2)cc1,0,·,-1,0,0,·,·,·,
CC[C@H](C(N)=O)N1CCCC1=O,·,·,0,·,·,·,·,·,
O=C(NCCN1CCC2(CC1)C(=O)NCN2c1ccccc1)c1ccccc1C(F)(F)F,·,·,-2,·,·,·,·,·,
Cc1nccc2c1[nH]c1ccc(Br)cc12,0,·,2,9.0*,2,17*,3,9,
Nc1c(C(=O)NCc2ccco2)c2nc3ccccc3nc2n1Cc1ccccc1,0,·,0,0,4,·,·,·,
CN1C2CCC1CC(OC(=O)CCN1CCCC1)C2 (stereo unspecified),0.5*,·,2,-2,2,·,·,·,Yeast cmpd fluor=102;CaMdr1 efflux inh=0;Cdr2 pump inh=107;CaCdr1 efflux inh=0
CCCC1(CCC)C(=O)NC(=Nc2ccccc2)NC1=O,0,·,-1,12*,0,19*,-6,7,
Fc1ccccc1CN1CCN(c2ccc(Cl)cc2)CC1,1.7*,·,-1,-1,2,·,·,·,Yeast cmpd fluor=92;CaMdr1 efflux inh=0;Cdr2 pump inh=89;CaCdr1 efflux inh=0
N=c1c2c(-c3ccccc3)c(-c3ccccc3)n(Cc3ccccc3)c2ncn1C1CCC(O)CC1 (stereo unspecified),·,·,3,·,·,·,·,·,
CCC(=NCc1ccc2c(c1)OCO2)c1c(O)n(C)c(=O)n(C)c1=O,0,-85,1,0,27,·,·,·,
O=C(N/N=C/c1c(O)n(Cc2ccc(F)cc2)c(=O)[nH]c1=O)c1ccccc1O,0,·,-2,0,7,·,·,·,
CC(C)[C@H]1C(=O)O[C@H](C(C)C)C(=O)N(C)[C@@H](C(C)C)C(=O)O[C@H](C(C)C)C(=O)N(C)[C@@H](C(C)C)C(=O)O[C@H](C(C)C)C(=O)N1C,86*,·,·,-1,-4,·,·,·,Yeast cmpd fluor=92;CaMdr1 efflux inh=123*;Cdr2 pump inh=114;CaCdr1 efflux inh=80*
CN(C)c1ccc(/C=C/C=C/c2sc3ccccc3[n+]2C)cc1,0,-2,-8,2,8,·,·,·,
Cc1ccc(NC(=O)CN2C(=O)CN=C(c3ccccc3)c3cc(Cl)ccc32)cc1,0,-11,-3,59*,1,81*,6,53*,
CCn1nc(/C=C/c2ccccc2)nc2c(=O)n(C)c(=O)nc1-2,·,·,-10,18*,·,36*,57*,6,
O=P(Nc1c(Cl)cccc1Cl)(c1ccccc1)c1nc2c(s1)CCCC2 (stereo unspecified),5.9*,·,·,0,-1,·,·,·,Yeast cmpd fluor=109;CaMdr1 efflux inh=-1;Cdr2 pump inh=102;CaCdr1 efflux inh=0
CC(C)C(NC(=O)OCc1ccccc1)P(=O)(Oc1ccccc1)Oc1ccccc1 (stereo unspecified),·,·,-2,·,·,·,·,·,
CN1c2ccc(Br)cc2[C@H]2NCC[C@H]2[C@H]1CO,·,·,-1,·,·,·,·,·,
NC(=O)OCCSc1nnc(-c2cccc(C(N)=S)c2)o1,0,·,-2,16*,4,10*,1,0,
CCOCCCn1c(N)c(C(=O)Nc2sc3c(c2C(=O)OC)CCCC3)c2nc3ccccc3nc21,0,·,-5,8.3*,3,2,1,7,
CCCC(C)C1(CC)C(=O)NC(=Nc2ccccc2)NC1=O (stereo unspecified),0,-2,-3,8.7*,4,18*,5,9,
O=C(NCCN1CCC2(CC1)C(=O)NCN2c1ccccc1)c1ccc(OC(F)(F)F)cc1,·,·,0,·,·,·,·,·,
O=c1[nH]c(=S)[nH]c(O)c1/C=C1/C=c2ccccc2=N1,0.5*,·,-4,-1,18,·,·,·,Yeast cmpd fluor=97;CaMdr1 efflux inh=0;Cdr2 pump inh=118;CaCdr1 efflux inh=0
